# Results from ChEMBL document CHEMBL1153177, “Exploring SAR features in diverse library of 4-cyanomethyl-pyrazole-3-carboxamides suitable for further elaborations as CB1 antagonists” (Bioorg Med Chem Lett, 2010).
# Assays:
# [1] = Octanol-water partition coefficient, log D of the compound; format: physicochemical
# Cannabinoid receptor 1 [2] = molecular target: T1, Cannabinoid receptor 1 (Homo sapiens, UniProt P21554); format: functional, cell-based, CHO-K1
# Cannabinoid receptor 1 [3] = molecular target: T1, Cannabinoid receptor 1; assay: Inverse agonist activity at human recombinant CB1 receptor expressed in CHO-K1 cells assessed as stimulation of GTPgammaS binding; format: functional, cell-based
# Procedure, shortened: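 Membranes came from CHO-K1 cells stably transfected with recombinant human CB1. Efficacy above 100% was taken as inverse agonist activity. IC50 values are the mean of at least two determinations.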
# T1 sequence (P21554 whole entry): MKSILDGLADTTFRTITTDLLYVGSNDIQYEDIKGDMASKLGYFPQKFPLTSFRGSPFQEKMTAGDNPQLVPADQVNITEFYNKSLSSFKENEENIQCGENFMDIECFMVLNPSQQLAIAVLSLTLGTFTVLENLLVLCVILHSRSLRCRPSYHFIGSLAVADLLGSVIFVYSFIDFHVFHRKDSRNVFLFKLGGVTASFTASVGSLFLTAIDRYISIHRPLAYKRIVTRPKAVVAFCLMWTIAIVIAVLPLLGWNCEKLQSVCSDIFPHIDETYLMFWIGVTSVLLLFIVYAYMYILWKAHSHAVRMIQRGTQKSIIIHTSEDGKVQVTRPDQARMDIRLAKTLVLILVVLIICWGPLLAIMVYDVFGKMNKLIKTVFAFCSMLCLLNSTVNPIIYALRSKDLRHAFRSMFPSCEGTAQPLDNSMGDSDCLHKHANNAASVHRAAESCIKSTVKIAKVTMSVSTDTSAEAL
Compound,logD [1],IC50 (Cannabinoid receptor 1 [2]),IC50 (Cannabinoid receptor 1 [3])
N#CCc1c(C(=O)Nc2cccnc2)nn(-c2ccccc2Cl)c1-c1ccc(Cl)cc1,3.3,57 nM,–
CS(=O)(=O)N1CCC(NC(=O)c2nn(-c3ccccc3Cl)c(-c3ccc(Cl)cc3)c2CC#N)CC1,–,31 nM,–
N#CCc1c(C(=O)N2CCC(c3ccccc3C(=O)O)CC2)nn(-c2ccccc2Cl)c1-c1ccc(Cl)cc1,–,2810 nM,–
N#CCc1c(C(=O)NCCc2ccccc2)nn(-c2ccccc2Cl)c1-c1ccc(Cl)cc1,–,16 nM,–
N#CCc1c(C(=O)N2CCN(c3ccccc3)CC2)nn(-c2ccccc2Cl)c1-c1ccc(Cl)cc1,–,13 nM,–
N#CCc1c(C(=O)Nc2ccc(C(F)(F)F)nc2)nn(-c2ccccc2Cl)c1-c1ccc(Cl)cc1,–,14 nM,–
N#CCc1c(C(=O)N2CCCCC2c2ccc(F)cc2)nn(-c2ccccc2Cl)c1-c1ccc(Cl)cc1 (stereo not drawn),–,23 nM,–
N#CCc1c(C(=O)NCCN2CCCCC2)nn(-c2ccccc2Cl)c1-c1ccc(Cl)cc1,2.9,1110 nM,–
N#CCc1c(C(=O)NN2CCCCC2)nn(-c2ccccc2Cl)c1-c1ccc(Cl)cc1,3.6,7.5 nM,–
Cc1cc(CNC(=O)c2nn(-c3ccccc3Cl)c(-c3ccc(Cl)cc3)c2CC#N)no1,–,15 nM,–
N#CCc1c(C(=O)N2CC[C@@H](OCc3ccc(F)cc3)C2)nn(-c2ccccc2Cl)c1-c1ccc(Cl)cc1,–,20 nM,–
COC(=O)C(NC(=O)c1nn(-c2ccccc2Cl)c(-c2ccc(Cl)cc2)c1CC#N)C(C)C (stereo not drawn),–,7.3 nM,–
CC(C)C(NC(=O)c1nn(-c2ccccc2Cl)c(-c2ccc(Cl)cc2)c1CC#N)C(=O)O (stereo not drawn),–,6250 nM,–
N#CCc1c(C(=O)N2CCCC2c2ccc(F)cc2)nn(-c2ccccc2Cl)c1-c1ccc(Cl)cc1 (stereo not drawn),–,27 nM,–
N#CCc1ccc(NC(=O)c2nn(-c3ccccc3Cl)c(-c3ccc(Cl)cc3)c2CC#N)cc1,3.8,55 nM,–
N#CCc1c(C(=O)NC(Cc2ccccc2)C(=O)O)nn(-c2ccccc2Cl)c1-c1ccc(Cl)cc1 (stereo not drawn),–,4450 nM,–
N#CCc1c(C(=O)Nc2cnc3ccccc3c2)nn(-c2ccccc2Cl)c1-c1ccc(Cl)cc1,4,19 nM,–
N#CCc1c(C(=O)Nc2cccnc2Cl)nn(-c2ccccc2Cl)c1-c1ccc(Cl)cc1,4.4,18 nM,–
CS(=O)(=O)C1CCN(C(=O)c2nn(-c3ccccc3Cl)c(-c3ccc(Cl)cc3)c2CC#N)CC1,–,17 nM,–
N#CCc1c(C(=O)Nc2ccc(F)cc2)nn(-c2ccccc2Cl)c1-c1ccc(Cl)cc1,4.2,11 nM,–
N#CCc1c(C(=O)NCc2c(Cl)cccc2Cl)nn(-c2ccccc2Cl)c1-c1ccc(Cl)cc1,4.6,7 nM,–
N#CCc1c(C(=O)NN2CCOCC2)nn(-c2ccccc2Cl)c1-c1ccc(Cl)cc1,–,71 nM,–
"N#CCc1c(C(=O)N[C@@H]2c3ccccc3C[C@@H]2O)nn(-c2ccccc2Cl)c1-c1ccc(Cl)cc1 (single isomer, unassigned)",–,7.8 nM,–
N#CCc1c(C(=O)N2CCC(c3ccc(F)cc3)C2)nn(-c2ccccc2Cl)c1-c1ccc(Cl)cc1 (stereo not drawn),–,9.2 nM,–
CC(=O)C1CCN(C(=O)c2nn(-c3ccccc3Cl)c(-c3ccc(Cl)cc3)c2CC#N)CC1,–,199 nM,–
CCC(CC)NC(=O)c1nn(-c2ccccc2Cl)c(-c2ccc(Cl)cc2)c1CC#N,–,5.8 nM,–

# The remaining lines, values ahead:
logD [1],IC50 (Cannabinoid receptor 1 [2]),IC50 (Cannabinoid receptor 1 [3]),Compound
–,3.8 nM,–,N#CCc1c(C(=O)N2CCN(c3ncccn3)CC2)nn(-c2ccccc2Cl)c1-c1ccc(Cl)cc1
4.4,2.6 nM,–,N#CCc1c(C(=O)NCc2cccc(Cl)c2)nn(-c2ccccc2Cl)c1-c1ccc(Cl)cc1
4.2,5.6 nM,–,CN(Cc1ccc(F)cc1)C(=O)c1nn(-c2ccccc2Cl)c(-c2ccc(Cl)cc2)c1CC#N
–,0.49 nM,–,N#CCc1c(C(=O)NC2CCCCCC2)nn(-c2ccccc2Cl)c1-c1ccc(Cl)cc1
–,1.7 nM,–,"N#CCc1c(C(=O)N[C@H]2c3ccccc3C[C@H]2O)nn(-c2ccccc2Cl)c1-c1ccc(Cl)cc1 (single isomer, unassigned)"
–,3.4 nM,–,N#CCc1c(C(=O)N2CCC(O)(Cc3ccccc3)CC2)nn(-c2ccccc2Cl)c1-c1ccc(Cl)cc1
4.5,0.51 nM,–,N#CCc1c(C(=O)NCc2ccc(Br)cc2F)nn(-c2ccccc2Cl)c1-c1ccc(Cl)cc1
–,2.2 nM,–,N#CCc1c(C(=O)N[C@@H]2C[C@H]3CC[C@@H]2C3)nn(-c2ccccc2Cl)c1-c1ccc(Cl)cc1
–,0.41 nM,–,N#CCc1c(C(=O)NC2CCc3ccccc32)nn(-c2ccccc2Cl)c1-c1ccc(Cl)cc1 (stereo not drawn)
3.5,1.9 nM,–,N#CCc1c(C(=O)NC2CCCCC2)nn(-c2ccccc2Cl)c1-c1ccc(Cl)cc1
–,1 nM,–,N#CCc1c(C(=O)N2CCC(c3ccc(F)cc3)CC2)nn(-c2ccccc2Cl)c1-c1ccc(Cl)cc1
4.1,4.1 nM,–,N#CCc1c(C(=O)NCc2ccccc2F)nn(-c2ccccc2Cl)c1-c1ccc(Cl)cc1
4.4,5.8 nM,1.2 nM,N#CCc1c(C(=O)NCc2ccc(Br)cc2)nn(-c2ccccc2Cl)c1-c1ccc(Cl)cc1
4.4,1.2 nM,–,N#CCc1c(C(=O)NCc2ccc(Cl)cc2)nn(-c2ccccc2Cl)c1-c1ccc(Cl)cc1
–,0.52 nM,–,N#CCc1c(C(=O)NN2CCCCCC2)nn(-c2ccccc2Cl)c1-c1ccc(Cl)cc1
–,2.2 nM,–,COC(=O)c1ccccc1C1CCN(C(=O)c2nn(-c3ccccc3Cl)c(-c3ccc(Cl)cc3)c2CC#N)CC1
–,2.1 nM,–,N#CCc1c(C(=O)N2CCc3ccc(C(F)(F)F)cc3C2)nn(-c2ccccc2Cl)c1-c1ccc(Cl)cc1
–,1.2 nM,–,COC(=O)C(Cc1ccccc1)NC(=O)c1nn(-c2ccccc2Cl)c(-c2ccc(Cl)cc2)c1CC#N (stereo not drawn)
4.4,0.7 nM,–,N#CCc1c(C(=O)NCc2ccc(F)c(Br)c2)nn(-c2ccccc2Cl)c1-c1ccc(Cl)cc1
4.6,1.6 nM,–,N#CCc1c(C(=O)NCc2ccc(Cl)cc2Cl)nn(-c2ccccc2Cl)c1-c1ccc(Cl)cc1
–,0.22 nM,–,N#CCc1c(C(=O)N2Cc3ccc(Br)cc3C2)nn(-c2ccccc2Cl)c1-c1ccc(Cl)cc1
–,3 nM,–,N#CCc1c(C(=O)N2CCC(O)(c3ccc(F)cc3)CC2)nn(-c2ccccc2Cl)c1-c1ccc(Cl)cc1
4.1,2.1 nM,–,N#CCc1c(C(=O)NCc2ccc(F)cc2)nn(-c2ccccc2Cl)c1-c1ccc(Cl)cc1
–,5.7 nM,–,N#CCc1c(C(=O)N2Cc3ccc(F)cc3C2)nn(-c2ccccc2Cl)c1-c1ccc(Cl)cc1
–,1.6 nM,–,C[C@H]1CC[C@H](NC(=O)c2nn(-c3ccccc3Cl)c(-c3ccc(Cl)cc3)c2CC#N)CC1
3.8,4.2 nM,–,N#CCc1c(C(=O)NCc2ccc(C#N)cc2)nn(-c2ccccc2Cl)c1-c1ccc(Cl)cc1
–,5.7 nM,–,N#CCc1c(C(=O)N2CCc3ccccc3C2)nn(-c2ccccc2Cl)c1-c1ccc(Cl)cc1
